The values below come from the array DNA melting data of Ke et al. (doi:10.1101/2024.01.08.574731).

Data set [1] in a line: melting temperature; fluorescence melt of hairpins on a sequencing array, two-state fit, raised by 9.35 °C to match UV melts. Conditions: sodium 0.088 M. A digest of the protocol:
(§1)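 Hairpins were imaged by Cy3 fluorescence on a sequenced MiSeq flow cell with annealed Cy3 and quencher oligos, in 50 mM Na-HEPES pH 8.0, 25 mM NaCl, in 2.5 °C steps up to 60 °C. Bootstrapped two-state fits of normalised signals gave melting temperature and folding enthalpy. Four replicates were combined by inverse variance, and fitted temperatures were raised by 9.35 °C to match UV melts.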

Data set [2] can be described thus: folding enthalpy; higher = less favourable; fluorescence melt of hairpins on a sequencing array, two-state fit. Conditions: sodium 0.088 M. A digest of the protocol: as §1

With GCTCTCGAAAGAGGGAGC ((((((....)))..))), the Tm in data set [1] worked out at 45.5 °C. The folding enthalpy in data set [2] was -21.8 kcal/mol.
Consider GTCGCTGGAAACAGTGAC (((.(((....))).))), for which, in data set [1], the Tm stood at 54.9 °C. Moreover, the folding enthalpy in data set [2] was -50.4 kcal/mol.
Taken in the same sequence, the figures for GAATGTGGAAACACATCC (.(((((....))))).) were 36 °C and -14.1 kcal/mol.
Taken in the same sequence, the figures for GATCACGGAAACATGATC (((((.(....).))))) were 35.4 °C and -26 kcal/mol.
In the case of GGTAAGGGAAACCCTACC ((((.((....)).)))), the Tm in data set [1] turned out to be 40 °C. Further, the folding enthalpy in data set [2] is -24.3 kcal/mol.
GATCGGCACCCCGATC ((((((....)))))): in data set [1], the Tm was found to be 56.6 °C. For the same sequence, the folding enthalpy in data set [2] was -31.8 kcal/mol.
Consider CGTGCGGAAACGCTCACG ((((((....)))..))), for which the Tm in data set [1] is 39.9 °C. The folding enthalpy in data set [2] was -18.3 kcal/mol.
For GCATCGCGAAAGCCGTGC (((..((....))..))), the Tm in data set [1] is 45.1 °C. For the same sequence, in data set [2], the folding enthalpy was -19.3 kcal/mol.
As for GGTATGCGAAAGCACACC (((.(((....))).))), the Tm in data set [1] was found to be 49.7 °C. The folding enthalpy in data set [2] is -27.7 kcal/mol.
Taken in the same sequence, the figures for GGAAACGAAAGTTTCC ((((((....)))))) were 63.3 °C and -34.6 kcal/mol.
With GTAAAACGAAAGTTGTAC (((.(((....))).))), the Tm in data set [1] was determined as 35.3 °C. Also, in data set [2], the folding enthalpy was -20.4 kcal/mol.
On to GGCCTTACGAAAGTAGCC (((..(((....)))))), for which the Tm in data set [1] is 36.8 °C. Moreover, the folding enthalpy in data set [2] is -22.1 kcal/mol.
On to GATGACGAAAGTCCGATC ((((((....)))..))), for which the Tm in data set [1] turned out to be 26.8 °C. The folding enthalpy in data set [2] was -12.8 kcal/mol.
In the case of GGAACGGGAAACCGCTCC (((.(((....))).))), the Tm in data set [1] worked out at 48.7 °C. Further, in data set [2], the folding enthalpy is -28.1 kcal/mol.
On to GGTCGCTCGAAAGAGACC (((..(((....)))))), for which the Tm in data set [1] was 49.1 °C. In data set [2], the folding enthalpy is -20.6 kcal/mol.
For GATCACCGATGTGATC ((((((....)))))), in data set [1], the Tm came to 54.6 °C. For the same sequence, the folding enthalpy in data set [2] is -30.1 kcal/mol.
For the sequence GATCAGTCGCCTGATC ((((((....)))))), the Tm in data set [1] came out at 51.5 °C. Further, the folding enthalpy in data set [2] is -57.2 kcal/mol.
Consider CGAAGGCGGAAACGCTCG (((..(((....)))))), for which the Tm in data set [1] amounted to 37.5 °C. Besides, the folding enthalpy in data set [2] was -20.8 kcal/mol.
On to GCACAGCGAAAGCTTAGC ((..(((....)))..)), for which the Tm in data set [1] is 31.8 °C. The folding enthalpy in data set [2] is -10.9 kcal/mol.
Regarding GGCCAGCGAAAGCTCGCC (((.(((....))).))), the Tm in data set [1] was found to be 53.4 °C. Also, in data set [2], the folding enthalpy was -38.9 kcal/mol.
In the case of GGGATCGAAAGATCTCCC ((((((....)))..))), the Tm in data set [1] was 47.2 °C. In addition, the folding enthalpy in data set [2] was -14.1 kcal/mol.
Consider CGTGAGCGGAAACGCACG (((..(((....)))))), for which, in data set [1], the Tm was 45.9 °C. The folding enthalpy in data set [2] was -22.2 kcal/mol.
Turning to CGTGCCGGAAACGGTACG (((.(((....))).))), the Tm in data set [1] was 60.3 °C. In addition, in data set [2], the folding enthalpy is -32.4 kcal/mol.
Taken in the same sequence, the figures for GATCCAGGATTGGATC ((((((....)))))) were 55.1 °C and -39.9 kcal/mol.
On to GAGAGACGAAAGTCGCTC (((.(((....))).))), for which, in data set [1], the Tm is 60.5 °C. In addition, the folding enthalpy in data set [2] is -32.3 kcal/mol.
On to GACGCTGGAAACAACGTC ((((.((....)).)))), for which the Tm in data set [1] was 45.5 °C. Also, the folding enthalpy in data set [2] is -39.4 kcal/mol.
For GATCTCAATGAGATC ((((((...)))))), the Tm in data set [1] stood at 50.6 °C. Further, the folding enthalpy in data set [2] is -35.9 kcal/mol.
For GATCGGAAACGATC (((((....))))) the same measures were 55.1 °C and -28.7 kcal/mol.
In the case of GATCTACAACTAGATC ((((((....)))))), in data set [1], the Tm came to 34.1 °C. Further, the folding enthalpy in data set [2] was -25.6 kcal/mol.
For the sequence GGTATCGGAAACGGTACC ((((.((....)).)))), in data set [1], the Tm was 51.6 °C. The folding enthalpy in data set [2] is -40.6 kcal/mol.
With CGTCTGCGGAAACGCACG (((..(((....)))))), in data set [1], the Tm amounted to 38.7 °C. For the same sequence, the folding enthalpy in data set [2] was -12.2 kcal/mol.
Turning to GCTATGCGAAAGCGTCGC ((.(.((....)).).)), the Tm in data set [1] worked out at 43.2 °C. Besides, the folding enthalpy in data set [2] is -18.1 kcal/mol.
For GCTATCGAAAGATAGC ((((((....)))))) the same measures were 66.4 °C and -39 kcal/mol.
Consider GATCACTTGTGTGATC ((((((....)))))), for which the Tm in data set [1] came to 56.1 °C. The folding enthalpy in data set [2] was -40.4 kcal/mol.
Taken in the same sequence, the figures for GTTATTGGAAACAATAGC (.(((((....))))).) were 33.4 °C and -18.9 kcal/mol.
As for GATCTCCTTGGAGATC ((((((....)))))), the Tm in data set [1] is 60.5 °C. In data set [2], the folding enthalpy was -47.6 kcal/mol.
In the case of GTGAGCGGAAACACTCAC (((((.(....).))))), the Tm in data set [1] amounted to 47.7 °C. The folding enthalpy in data set [2] was -43.7 kcal/mol.
